From ChEMBL document CHEMBL1138681, “Identification of structurally diverse growth hormone secretagogue agonists by virtual screening and structure-activity relationship analysis of 2-formylaminoacetamide derivatives” (J Med Chem, 2004)
Active and inactive are the calls of the source. The rule behind the calls is not given here.

How the values were obtained:
[1] = biological target: T1, Growth hormone secretagogue receptor type 1 (Homo sapiens, UniProt Q92847); assay: Tested for growth hormone secretagogue activity in A93 cell line using a calcium flux assay at 10 uM (Relative to compound T1); NA means not active; assay type: functional, cell-based
[2] = biological target: T1, Growth hormone secretagogue receptor type 1; assay: Tested for growth hormone secretagogue activity in A93 cell line using a calcium flux assay at 10 uM (Relative to compound T1); assay type: functional, cell-based
[3] = biological target: T1, Growth hormone secretagogue receptor type 1; assay: Binding affinity for human growth hormone secretagogue receptor was determined using [125I]ghrelin
Outline: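 Competition binding with (125I)ghrelin (human) at the GHS receptor, run by a contract laboratory following published methods. Ki values were derived from binding curves.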

[4] = biological target: T1, Growth hormone secretagogue receptor type 1; assay: Binding affinity for human growth hormone secretagogue receptor using [125I]ghrelin; NA means not active
Outline: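 Radioligand displacement with (125I)ghrelin (human) at GHS receptor, run by a contract lab following published methods; Ki values reported; binding curves in supplement.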

T1 sequence (Q92847 whole entry): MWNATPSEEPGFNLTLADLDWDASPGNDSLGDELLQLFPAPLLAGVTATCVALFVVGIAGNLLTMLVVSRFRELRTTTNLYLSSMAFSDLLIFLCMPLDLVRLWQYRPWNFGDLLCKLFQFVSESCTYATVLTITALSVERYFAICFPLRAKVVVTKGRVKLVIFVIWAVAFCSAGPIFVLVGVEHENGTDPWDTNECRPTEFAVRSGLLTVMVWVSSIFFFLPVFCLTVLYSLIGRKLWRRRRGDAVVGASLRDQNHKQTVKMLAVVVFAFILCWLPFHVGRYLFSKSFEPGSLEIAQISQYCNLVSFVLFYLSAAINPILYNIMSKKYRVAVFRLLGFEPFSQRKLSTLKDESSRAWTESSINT

Compound	Activity [1]	Activity [2]	Ki [3] [nM]	further results
CCN(CC)CCCN(C(=O)c1ccc(-c2ccccc2)[nH]1)C(C(=O)NC1CCCCC1)c1cccs1 (stereo unspecified)	inactive	–	–	–
CCN(CC)CCCN(C(=O)CCN1CCCc2ccccc21)C(C(=O)NC1CCCCC1)c1ccc(F)cc1 (stereo unspecified)	–	0.31	2030	–
CCN(CC)CCCN(C(=O)c1ccc(-c2ccccc2)[nH]1)C(C)C(=O)NC1CCCCC1 (stereo unspecified)	–	0.96	1920	–
O=C(NC1CCCCC1)C(c1ccc(F)cc1)N(C(=O)c1ccc(-c2ccccc2)[nH]1)C1CCCCC1 (stereo unspecified)	inactive	–	–	–
CCC(C(=O)NC1CCCCC1)N(CCCN(CC)CC)C(=O)c1ccc(-c2ccccc2)[nH]1 (stereo unspecified)	–	1.23	220	–
O=C(NC1CCCCC1)C(c1ccc(F)cc1)N(CCN1CCOCC1)C(=O)c1ccc(-c2ccccc2)[nH]1 (stereo unspecified)	inactive	–	–	–
CCN(CC)CCCN(C(=O)c1ccc(-c2ccccc2)[nH]1)C(Cc1ccc(C)o1)C(=O)NC1CCCCC1 (stereo unspecified)	–	0.28	1170	–
CCN(CC)CCCN(C(=O)c1ccc(-c2ccccc2)[nH]1)C(C(=O)NC1CCCCC1)c1ccc(C)cc1 (stereo unspecified)	inactive	–	–	–
O=C(NC1CCCC1)C(c1ccncc1)N(CCCN1CCOCC1)C(=O)c1ccc(-c2ccccc2)[nH]1 (stereo unspecified)	inactive	–	–	–
CCN(CC)CCN(C(=O)c1ccc(-c2ccccc2)[nH]1)C(C(=O)NC1CCCCC1)c1ccc(F)cc1 (stereo unspecified)	–	0.24	1370	–
CCN(CC)CCCN(C(=O)c1ccc(-c2ccccc2)[nH]1)C(C(=O)NC1CCCCC1)c1ccc(O)cc1 (stereo unspecified)	–	0.52	1320	–
CCN(CC)CCCN(C(=O)c1ccc(-c2ccccc2)[nH]1)C(C(=O)NC1CCCCC1)c1ccco1 (stereo unspecified)	inactive	–	–	–
CCN(CC)CCCN(C(=O)c1ccc(-c2ccccc2)[nH]1)C(C(=O)NC1CCCCC1)c1ccc(OC)c(OC)c1 (stereo unspecified)	–	0.32	2630	–
CC(C)(C)NC(=O)C(c1ccc(F)cc1)N(CCCN1CCOCC1)C(=O)c1ccc(-c2ccccc2)[nH]1 (stereo unspecified)	–	–	–	Ki [4]: Not Active
CCN(CC)CCN(C(=O)c1ccc(CN2CCCCC2)o1)C(C(=O)NC1CCCCC1)c1ccc(F)cc1 (stereo unspecified)	–	–	–	Ki [4]: Not Active
COc1ccc(CN(C(=O)c2ccc(-c3ccccc3)[nH]2)C(C)C(=O)NC2CCCCC2)cc1 (stereo unspecified)	inactive	–	–	–
CCN(CC)CCN(C(=O)c1ccc(CN2CCCCC2)o1)C(C(=O)NC1CCCCC1)c1ccc(N(C)C)cc1 (stereo unspecified)	inactive	–	–	–
CCCCC(C(=O)NC1CCCCC1)N(CCCN(CC)CC)C(=O)c1ccc(-c2ccccc2)[nH]1 (stereo unspecified)	–	1.6	280	–
CCOc1ccc(C(C(=O)NC2CCCCC2)N(CCCN(CC)CC)C(=O)c2ccc(-c3ccccc3)[nH]2)cc1 (stereo unspecified)	inactive	–	–	–
O=C(NC1CCCCC1)C(c1ccc(F)cc1)N(CCCN1CCOCC1)C(=O)c1ccc(CN2CCOCC2)o1 (stereo unspecified)	inactive	–	–	–
CCN(CC)CCCN(C(=O)c1ccc(-c2ccccc2)[nH]1)C(C(=O)NCc1ccc(F)cc1)c1ccc(F)cc1 (stereo unspecified)	–	0.45	1150	–
CCN(CC)CCCN(C(=O)Cn1nnc(-c2ccc(OC)c(OC)c2)n1)C(C(=O)NC1CCCCC1)c1ccc(F)cc1 (stereo unspecified)	inactive	–	–	–
CCN(CC)CCCN(C(=O)c1ccc(-c2ccccc2)[nH]1)C(C(=O)NC1CCCCC1)c1cc(OC)ccc1OC (stereo unspecified)	inactive	–	–	–
O=C(NC1CCCCC1)C(c1ccc(F)cc1)N(CCCN1CCOCC1)C(=O)c1ccc(-c2ccccc2)[nH]1 (stereo unspecified)	–	–	–	Ki [4]: Not Active
CCN(CC)CCN1C(=O)[C@@](O)(c2ccccc2Cl)c2c1cc(C(N)=O)cc2C(F)(F)F	–	–	–	IC50 [3]: 1.2 nM
CCCC(C(=O)NC1CCCCC1)N(CCCN(CC)CC)C(=O)c1ccc(-c2ccccc2)[nH]1 (stereo unspecified)	–	1.37	870	–

The next lines start with results.

Activity [1]	Activity [2]	Ki [3] [nM]	Compound	further results
inactive	–	–	COc1ccc(CN(C(=O)c2ccc(-c3ccccc3)[nH]2)C(C(=O)NC2CCCCC2)c2ccc(F)cc2)cc1 (stereo unspecified)	–
inactive	–	–	CCOC(=O)CN(C(=O)c1ccc(-c2ccccc2)[nH]1)C(C)C(=O)NC1CCCCC1 (stereo unspecified)	–
inactive	–	–	Cc1ccc(CC(C(=O)NC2CCCCC2)N(Cc2ccccc2)C(=O)c2ccc(-c3ccccc3)[nH]2)o1 (stereo unspecified)	–
inactive	–	–	Cc1ccc(CC(C(=O)NC2CCCCC2)N(C(=O)c2ccc(-c3ccccc3)[nH]2)C2CCCC2)o1 (stereo unspecified)	–
–	0.38	1180	CCN(CC)CCCN(C(=O)c1ccc(-c2ccccc2)[nH]1)C(C)C(=O)NC(C)(C)C (stereo unspecified)	–
inactive	–	–	O=C(NC1CCCC1)C(c1ccncc1)N(C(=O)c1ccc(-c2ccccc2)[nH]1)c1ccccc1 (stereo unspecified)	–
inactive	–	–	CCN(CC)CCCN(C(=O)c1ccc(-c2ccccc2)[nH]1)C(C(=O)NC1CCCCC1)c1cc(OC)c(OC)c(OC)c1 (stereo unspecified)	–
inactive	–	–	CCN(CC)CCCN(C(=O)c1snc(C(N)=O)c1N)C(C(=O)NC1CCCCC1)c1ccc(F)cc1 (stereo unspecified)	–
–	1.16	910	CCN(CC)CCCN(C(=O)c1ccc(-c2ccccc2)[nH]1)C(C(=O)NC1CCCCC1)c1ccncc1 (stereo unspecified)	–
–	0.57	1290	CCN(CC)CCCN(C(=O)c1ccc(-c2ccccc2)[nH]1)C(C(=O)NC1CCCCC1)c1ccc(F)cc1 (stereo unspecified)	–
inactive	–	–	CCN(CC)CCN(C(=O)c1ccc(-c2ccccc2)[nH]1)C(C(=O)NC1CCCCC1)c1c[nH]c2ccccc12 (stereo unspecified)	–
inactive	–	–	O=C(NC1CCCCC1)C(c1ccc(F)cc1)N(C(=O)c1ccc(-c2ccccc2)[nH]1)c1ccccc1 (stereo unspecified)	–
